# Measurements reported in ChEMBL document CHEMBL4145692, “Discovery of a Locally and Orally Active CXCL12 Neutraligand (LIT-927) with Anti-inflammatory Effect in a Murine Model of Allergic Airway Hypereosinophilia” (J Med Chem, 2018).
# Calls of active or inactive are those of the source. The calls are words filed in the database; no cut-off is given here.
# Tests used:
# [1] = Kinetic solubility in pH 7.4 HEPES-BSA buffer at 5 uM incubated for 24 hrs at 20 degC by HPLC method; format: physicochemical; details: read-out: Kinetic_solubility
# Method in brief: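 Compound added from 10 mM DMSO stock to 5 μM in pH 7.4 HEPES-BSA buffer (1 g/L BSA), shaken 24 h at 20 °C. After centrifugation, supernatant concentration measured by HPLC against 5 and 10 μM standards.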
# [2] = molecular target: T1, Stromal cell-derived factor 1 (Homo sapiens, UniProt P48061); assay: Binding affinity to Texas Red-labelled CXCL12 (unknown origin) assessed as inhibition of CXCL12-Texas Red binding to EGFP-labeled human CXCR4 expressed in HEK293 cell membranes pre-incubated for 1 hr by FRET-based binding assay
# T1 sequence (P48061 whole entry): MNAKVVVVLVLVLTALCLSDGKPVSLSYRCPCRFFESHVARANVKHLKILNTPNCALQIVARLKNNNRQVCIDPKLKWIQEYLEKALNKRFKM
# Method in brief: (§1)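 HEK-293 cells stably expressing human EGFP-CXCR4, 10⁶ cells/ml in HEPES buffer pH 7.4 with 0.1% BSA, 21 °C. CXCL12-Texas Red (100 nM) was preincubated 1 h at room temperature with compound or DMSO, then added at t=150 s. FRET read as loss of EGFP emission at 510 nm (excitation 470 nm) up to equilibrium. Ki from dose-response curves.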
# [3] = molecular target: T1, Stromal cell-derived factor 1; assay: Binding affinity to Texas Red-labelled CXCL12 (unknown origin) assessed as inhibition of CXCL12-Texas Red binding to EGFP-labeled human CXCR4 expressed in HEK293 cell membranes at 30 uM pre-incubated for 1 hr by FRET-based binding assay; method in brief: as §1
# Mus musculus [4] = assay: Inhibition of lymphocytes infiltration in Balb/c mouse model of 8 day model of allergic eosinophilic airway inflammation at 300 nmol/kg dosed intranasally 2 hrs before ovalbumin challenge by hemocytometry; format: functional, organism-based
# Method in brief: (§2)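 OVA/alum-sensitized Balb/c mice challenged intranasally with OVA on days 5–7. Compounds at 300 nmol/kg in 10% PBS/Cdx given intranasally 2 h before each challenge. BAL 24 h after the last challenge; eosinophils, neutrophils and lymphocytes counted by hemocytometer and differential cytospin; n=6/group.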
# Mus musculus [5] = assay: Inhibition of macrophages infiltration in Balb/c mouse model of 8 day model of allergic eosinophilic airway inflammation at 300 nmol/kg dosed intranasally 2 hrs before ovalbumin challenge by hemocytometry; format: functional, organism-based
# [6] = Thermodynamic solubility in pH 7.4 PBS buffer incubated for 24 hrs at 22 degC by HPLC method; format: physicochemical; details: read-out: Therm_solubility
# Method in brief: (§3)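 Powder dissolved to saturation in pH 7.4 PBS (100 mM sodium phosphate, 150 mM NaCl), or in PBS with 10% Cdx, and shaken 24 h. After centrifugation, supernatant quantified by HPLC against a per-compound calibration line prepared from the DMSO stock.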
# [7] = Chemical stability in pH 7.4 PBS buffer assessed as parent compound remaining at 10 uM incubated for 24 hrs by RP-HPLC method; format: physicochemical; details: read-out: Stability
# Method in brief: (§4)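 Compound diluted from DMSO stock to 10 μM final (1% DMSO) in PBS pH 7.4, or in PBS with 10% w/w (2-hydroxypropyl)-β-cyclodextrin. Sampled at t0, 2, 4, 6 and 24 h and injected directly onto RP-HPLC. Percent remaining relative to t0 from peak area.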
# Mus musculus [8] = assay: Inhibition of eosinophil infiltration in Balb/c mouse model of 8 day model of allergic eosinophilic airway inflammation at 300 nmol/kg dosed intranasally 2 hrs before ovalbumin challenge by hemocytometry; format: functional; details: for inhibition in vivo at 0.3 µmol/kg: inhaled or nasal; method in brief: as §2
# [9] = Thermodynamic solubility in pH 7.4 PBS/Cdx buffer incubated for 24 hrs at 22 degC by HPLC method; format: physicochemical; details: read-out: Therm_solubility; method in brief: as §3
# [10] = Chemical stability in pH 7.4 PBS/Cdx buffer assessed as parent compound remaining at 10 uM incubated for 24 hrs by RP-HPLC method; format: physicochemical; details: read-out: Stability; method in brief: as §4
# [11] = molecular target: T1, Stromal cell-derived factor 1; assay: Binding affinity to Texas Red-labelled CXCL12 (unknown origin) assessed as inhibition of CXCL12-Texas Red binding to EGFP-labeled human CXCR4 expressed in HEK293 cell membranes at 5 uM pre-incubated for 1 hr by FRET-based binding assay; method in brief: as §1
# [12] = molecular target: T1, Stromal cell-derived factor 1; assay: Binding affinity to Texas Red-labelled CXCL12 (unknown origin) assessed as inhibition of CXCL12-Texas Red binding to EGFP-labeled human CXCR4 expressed in HEK293 cell membranes at 10 uM pre-incubated for 1 hr by FRET-based binding assay
# Method in brief: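 FRET binding assay in EGFP-CXCR4 HEK-293 cells. Compound at 10 μM preincubated with CXCL12 before addition to the cells; binding read as EGFP emission at 510 nm after CXCL12-Texas Red addition. T134 (20 μM) used as control.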
"solubility kinetic at 24 h, 5 µM [1]",Ki [2],SMILES,also measured
0.36 µM,> 10000 nM,COc1cccc(/C=C/C(=O)c2ccc(Cl)cc2)c1,–
> 5 µM,> 10000 nM,COc1ccc(/C=C/C(=O)c2ccc(Cl)cc2)cc1OC,–
> 5 µM,–,COc1cc(/C=C/C(=O)c2cccc(Cl)c2)ccc1O,inhibition [3]: 25%
> 5 µM,107 nM,COc1cc(/C=C/C(=O)c2ccc(I)cc2)ccc1O,"inhibition (Mus musculus [4]): inactive; inhibition (Mus musculus [5]): inactive; solubility thermodynamic at 24 h [6]: 1.2 µM; remaining at 24 h, 10 µM [7]: 100%; inhibition in vivo at 0.3 µmol/kg (Mus musculus [8]): 36%; solubility thermodynamic at 24 h [9]: 319 µM; remaining at 24 h, 10 µM [10]: 100%"
> 5 µM,> 10000 nM,COc1cc(/C=C/C(=O)c2ccc(Cl)cc2)ccc1[N+](=O)[O-],–
–,> 10000 nM,COc1cc(CCC(=O)c2ccc(Cl)cc2)ccc1O,–
> 5 µM,107 nM,COc1cc(/C=C/C(=O)c2ccc(Cl)cc2F)ccc1O,–
> 5 µM,1380 nM,O=C(/C=C/c1ccc2c(c1)OCCO2)c1ccc(Cl)cc1,–
> 5 µM,–,COc1cc(/C=C/C(=O)c2ccc(S(=O)(=O)O)cc2)ccc1O,inhibition [3]: 6%
> 5 µM,> 5000 nM,COc1cc(/C=C(\C)C(=O)c2ccc(Cl)cc2)ccc1O,–
> 5 µM,496 nM,Cl.NCCOCCOc1cc(/C=C2\Cc3cc(Cl)ccc3C2=O)ccc1O,inhibition (Mus musculus [4]): inactive; inhibition (Mus musculus [5]): inactive
2.6 µM,> 10000 nM,COc1cc(/C(C)=C/C(=O)c2ccc(Cl)cc2)ccc1O,–
> 5 µM,1780 nM,COc1ccc(C(=O)/C=C/c2ccc(O)c(OC)c2)cc1,–
> 5 µM,625 nM,O=C(/C=C/c1ccc(O)cc1)c1ccc(Cl)cc1,–
> 5 µM,714 nM,COc1cc(/C=C/C(=O)c2ccc(Cl)c(Cl)c2)ccc1O,–
> 5 µM,44 nM,COc1cc(/C=C/C(=O)c2ccc(Br)cc2)ccc1O,–
> 5 µM,71 nM,COc1cc(/C=C/C(=O)c2c(Cl)cccc2Cl)ccc1O,–
> 5 µM,357 nM,Cl.NCCOc1cc(/C=C/C(=O)c2ccc(Cl)cc2)ccc1O,"inhibition (Mus musculus [4]): inactive; inhibition (Mus musculus [5]): inactive; solubility thermodynamic at 24 h [6]: 4.2 µM; remaining at 24 h, 10 µM [7]: 100%; inhibition (Mus musculus [8]): inactive; solubility thermodynamic at 24 h [9]: > 5000 µM; remaining at 24 h, 10 µM [10]: 100%"
> 5 µM,> 10000 nM,COc1cc(/C=C/C(=O)c2ccc(Cl)cc2)ccc1N,–
1.92 µM,25 nM,COc1cc(/C=C/C(=O)c2ccc(C(C)C)cc2)ccc1O,–
0.88 µM,107 nM,COc1cc(/C=C2\Cc3cc(Cl)ccc3C2=O)ccc1O,–
> 5 µM,350 nM,O=C(/C=C/c1ccc(O)c(O)c1)c1ccc(Cl)cc1,–
> 5 µM,357 nM,COc1cc(/C=C2\COc3cc(Cl)ccc3C2=O)ccc1O,"solubility thermodynamic at 24 h [6]: 0.5 µM; remaining at 24 h, 10 µM [7]: 100%; inhibition (Mus musculus [8]): inactive; solubility thermodynamic at 24 h [9]: 933 µM; remaining at 24 h, 10 µM [10]: 100%"
> 5 µM,107 nM,COc1cc(/C=C/C(=O)c2ccccc2Cl)ccc1O,–
> 5 µM,5350 nM,COc1cc(/C=C/C(=O)c2ccc(C(=O)O)cc2)ccc1O,–
> 5 µM,1070 nM,Cl.NCCOCCOc1cc(/C=C/C(=O)c2ccc(Cl)cc2)ccc1O,–
> 5 µM,357 nM,COc1cc(/C=C/C(=O)c2cccc(Cl)c2Cl)ccc1O,–

"solubility kinetic at 24 h, 5 µM [1]",Ki [2],SMILES,also measured
4.72 µM,–,CCOc1cc(/C=C/C(=O)c2ccc(Cl)cc2)ccc1O,inhibition [11]: 52%
> 5 µM,> 10000 nM,COc1cc(/C=C/C(=O)c2ccncc2)ccc1O,–
> 5 µM,> 10000 nM,COc1ccc(/C=C/C(=O)c2ccc(Cl)cc2)cc1O,–
> 5 µM,> 10000 nM,COc1cc(/C=C/C(=O)c2cccnc2)ccc1O,–
> 5 µM,–,COc1cc(/C=C2\CCc3cc(Cl)ccc3C2=O)ccc1O,inhibition [12]: 70%
4.29 µM,–,COc1cc(-c2cc(-c3ccc(Cl)cc3)ncn2)ccc1O,inhibition [11]: 30%
> 5 µM,> 10000 nM,CNc1nc(-c2ccc(Cl)cc2)cc(-c2ccc(O)c(OC)c2)n1,–
> 5 µM,48 nM,COc1cc(/C=C/C(=O)c2ccc(Cl)cc2Cl)ccc1O,–
> 5 µM,53 nM,COc1cc(/C=C/C(=O)c2cc(Cl)ccc2Cl)ccc1O,–
> 5 µM,> 10000 nM,COc1cc(/C=C/C(=O)c2ccccc2)ccc1O,inhibition [12]: inactive
> 5 µM,> 10000 nM,COc1cc(/C=C/C(=N/O)c2ccc(Cl)cc2)ccc1O,–
> 5 µM,203 nM,COc1cc(/C=C2\Oc3cc(Cl)ccc3C2=O)ccc1O,"solubility thermodynamic at 24 h [6]: 1.9 µM; remaining at 24 h, 10 µM [7]: 100%; inhibition (Mus musculus [8]): inactive; solubility thermodynamic at 24 h [9]: 330 µM; remaining at 24 h, 10 µM [10]: 100%"
–,> 10000 nM,COc1cc(-c2cc(-c3ccc(Cl)cc3)n[nH]2)ccc1O,–
> 5 µM,107 nM,COc1cc(C2CC(c3ccc(Cl)cc3)=NN2)ccc1O (stereo not drawn),"inhibition (Mus musculus [4]): inactive; inhibition (Mus musculus [5]): inactive; solubility thermodynamic at 24 h [6]: 34.6 µM; remaining at 24 h, 10 µM [7]: 78%; inhibition in vivo at 0.3 µmol/kg (Mus musculus [8]): 39%; solubility thermodynamic at 24 h [9]: > 3000 µM; remaining at 24 h, 10 µM [10]: 98%"
> 5 µM,> 10000 nM,O=C(/C=C/c1ccc(O)c(C(=O)O)c1)c1ccc(Cl)cc1,–
> 5 µM,430 nM,COc1cc(/C=C/C(=O)c2ccc(F)cc2)ccc1O,–
> 5 µM,285 nM,COc1cc(/C=C/C(=O)c2ccc(C)cc2)ccc1O,–
> 5 µM,> 10000 nM,COc1cc(C(=O)/C=C/c2ccc(Cl)cc2)ccc1O,–
> 5 µM,> 10000 nM,COc1cc(C2CC(c3ccc(Cl)cc3)=NN2C(C)=O)ccc1O (stereo not drawn),–
–,–,COCOc1ccc(/C=C/C(=O)c2ccc(Cl)cc2O)cc1OC,inhibition (Mus musculus [4]): inactive; inhibition (Mus musculus [5]): inactive
> 5 µM,–,COc1cc(/C=C/C(=O)c2ccc([N+](=O)[O-])cc2)ccc1O,inhibition [3]: 30%
> 5 µM,475 nM,Cl.NCCOCCOCCOc1cc(/C=C/C(=O)c2ccc(Cl)cc2)ccc1O,–
> 5 µM,> 10000 nM,COc1cc(-c2cc(-c3ccc(Cl)cc3)nc(N)n2)ccc1O,–
> 5 µM,1680 nM,COc1cc(-c2cc(-c3ccc(Cl)cc3)nc(C)n2)ccc1O,–
0.95 µM,–,COc1cc(/C=C/C(=O)c2ccc3ccccc3c2)ccc1O,inhibition [3]: 5%
> 5 µM,1070 nM,COc1cc(/C=C/C(=O)c2ccc(C(F)(F)F)cc2)ccc1O,–
